In ChEMBL document CHEMBL4359840, “Computationally Driven Structure Optimization, Synthesis, and Biological Evaluation of Imidazole-Based Proprotein Convertase Subtilisin/Kexin 9 (PCSK9) Inhibitors” (J Med Chem, 2019):
pEC50, pIC50: −log10 of the molar value. Blank lines part the entries; values can stand above or below the compound they belong to. The source made the active and inactive calls. No cut-off for these calls is given here.

Experiments:
[1] = target: T1, PCSK9/LDLR (Homo sapiens, UniProt Q8NBP7); assay: Inhibition of PCSK9 (unknown origin) interaction with LDLR expressed in human HepG2 cells assessed as increase in LDL uptake level measured after 24 hrs by LDL-Dylight 550 dye based fluorescence assay; format: cell-based
Target sequence in this assay (Q8NBP7 31-152 limits assumed): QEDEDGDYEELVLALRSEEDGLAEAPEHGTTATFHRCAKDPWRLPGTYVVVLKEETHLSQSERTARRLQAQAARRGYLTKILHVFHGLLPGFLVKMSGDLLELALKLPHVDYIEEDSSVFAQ
Target sequence in this assay (Q8NBP7 153-692 limits assumed): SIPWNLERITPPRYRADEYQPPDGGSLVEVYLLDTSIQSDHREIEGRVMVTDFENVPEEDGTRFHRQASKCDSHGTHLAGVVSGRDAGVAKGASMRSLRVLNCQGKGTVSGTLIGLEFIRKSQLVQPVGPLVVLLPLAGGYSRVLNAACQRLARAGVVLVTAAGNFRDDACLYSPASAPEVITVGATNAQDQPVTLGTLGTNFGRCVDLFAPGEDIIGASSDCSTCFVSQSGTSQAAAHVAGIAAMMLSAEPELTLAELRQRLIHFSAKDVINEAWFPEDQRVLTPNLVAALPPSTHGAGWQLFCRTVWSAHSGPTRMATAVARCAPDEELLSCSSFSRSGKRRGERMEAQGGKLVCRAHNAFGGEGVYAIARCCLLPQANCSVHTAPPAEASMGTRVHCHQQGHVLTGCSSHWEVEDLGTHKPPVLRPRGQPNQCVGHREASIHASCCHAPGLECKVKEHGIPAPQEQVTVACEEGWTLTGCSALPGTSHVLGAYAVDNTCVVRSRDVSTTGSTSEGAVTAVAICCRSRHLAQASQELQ
Target sequence in this assay (P01130 22-860 partner limits assumed): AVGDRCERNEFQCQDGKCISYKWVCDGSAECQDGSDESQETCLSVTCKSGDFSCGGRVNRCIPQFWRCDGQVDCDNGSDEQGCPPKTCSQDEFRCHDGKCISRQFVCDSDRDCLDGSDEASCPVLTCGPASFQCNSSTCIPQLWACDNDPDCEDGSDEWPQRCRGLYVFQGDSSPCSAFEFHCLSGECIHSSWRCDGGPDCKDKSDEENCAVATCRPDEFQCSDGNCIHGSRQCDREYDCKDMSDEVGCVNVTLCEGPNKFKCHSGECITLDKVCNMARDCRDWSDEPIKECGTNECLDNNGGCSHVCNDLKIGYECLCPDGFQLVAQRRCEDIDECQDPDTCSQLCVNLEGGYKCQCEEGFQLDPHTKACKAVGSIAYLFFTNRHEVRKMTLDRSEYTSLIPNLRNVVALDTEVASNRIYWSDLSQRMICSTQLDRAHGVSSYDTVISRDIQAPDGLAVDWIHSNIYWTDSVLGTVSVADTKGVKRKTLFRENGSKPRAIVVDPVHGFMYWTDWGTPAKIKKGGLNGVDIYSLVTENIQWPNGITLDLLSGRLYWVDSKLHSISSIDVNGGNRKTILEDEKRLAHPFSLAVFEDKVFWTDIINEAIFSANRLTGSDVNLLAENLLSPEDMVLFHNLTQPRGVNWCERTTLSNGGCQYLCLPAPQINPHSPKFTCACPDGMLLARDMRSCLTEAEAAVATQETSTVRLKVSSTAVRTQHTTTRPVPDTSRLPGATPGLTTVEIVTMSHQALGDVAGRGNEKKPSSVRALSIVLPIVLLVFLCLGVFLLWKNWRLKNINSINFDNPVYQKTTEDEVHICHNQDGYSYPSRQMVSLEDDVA

[2] = target: T2, PCSK9/LDLR (Homo sapiens) (UniProt Q8NBP7+P01130); assay: Inhibition of PCSK9 (unknown origin) interaction with LDLR expressed in human HepG2 cells assessed as LDLR level on cell membrane at 1 uM measured after 2 hrs by in-cell Western analysis (reference value: 30.5 to 47.2%); format: cell-based; design: scale not given: the % may be the effect or the level left
T2 sequence (P01130 22-860 partner limits assumed): as above
T2 sequence (Q8NBP7 31-152 limits assumed): as the sequence (Q8NBP7 31-152 limits assumed) above
T2 sequence (Q8NBP7 153-692 limits assumed): as the sequence (Q8NBP7 153-692 limits assumed) above

[3] = target: T1, PCSK9/LDLR; assay: (§1) Inhibition of recombinant His-tagged PCSK9 (unknown origin) binding to recombinant […] AB domain (unknown origin) measured after 2 hrs by ELISA; format: protein assay
Method in brief: (§2)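 Commercial kit: compound added with His-tagged PCSK9 to wells coated with recombinant LDLR-AB domain. Bound His-PCSK9 quantified by absorbance at 450 nm. Mean ± s.d. of three independent experiments in duplicate.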

[4] = target: T2, PCSK9/LDLR (Homo sapiens); assay: Inhibition of PCSK9 (unknown origin) interaction with LDLR expressed in human HepG2 cells assessed as LDL uptake level at 1 uM measured after 2 hrs by LDL-Dylight 550 dye based fluorescence assay (reference value: 34.8 to 67%); format: cell-based; design: scale not given: the % may be the effect or the level left
[5] = target: T2, PCSK9/LDLR (Homo sapiens); assay: Inhibition of PCSK9 (unknown origin) interaction with LDLR expressed in human HepG2 cells assessed as LDL uptake level at 0.1 uM measured after 2 hrs by LDL-Dylight 550 dye based fluorescence assay (reference value: 34.8 to 67%); format: cell-based; design: scale not given: the % may be the effect or the level left
[6] = target: T2, PCSK9/LDLR (Homo sapiens); assay: Inhibition of PCSK9 (unknown origin) interaction with LDLR expressed in human HepG2 cells assessed as LDLR level on cell membrane at 0.1 uM measured after 2 hrs by in-cell Western analysis (reference value: 30.5 to 47.2%); format: cell-based; design: scale not given: the % may be the effect or the level left
[7] = target: T2, PCSK9/LDLR (Homo sapiens); assay: Inhibition of PCSK9 (unknown origin) interaction with LDLR expressed in human HepG2 cells assessed as LDLR level on cell membrane at 10 uM measured after 2 hrs by in-cell Western analysis (reference value: 30.5 to 47.2%); format: cell-based; design: scale not given: the % may be the effect or the level left
[8] = target: T2, PCSK9/LDLR (Homo sapiens); assay: Inhibition of PCSK9 (unknown origin) interaction with LDLR expressed in human HepG2 cells assessed as increase LDLR level on cell membrane measured after 2 hrs by in-cell Western analysis; format: cell-based
[9] = target: T2, PCSK9/LDLR (Homo sapiens); assay: Inhibition of PCSK9 (unknown origin) interaction with LDLR expressed in human HepG2 cells assessed as LDL uptake level at 10 uM measured after 2 hrs by LDL-Dylight 550 dye based fluorescence assay (reference value: 34.8 to 67%); format: cell-based; design: scale not given: the % may be the effect or the level left
[10] = test system: HepG2; assay: Cytotoxicity against human HepG2 cells assessed as reduction in cell viability at 0.1 to 10 uM measured after 48 hrs by MTT assay; format: cell-based; settings: hepg2, 48 h
[11] = target: T2, PCSK9/LDLR (Homo sapiens); assay: as §1; format: protein assay; method in brief: as §2
[12] = target: T2, PCSK9/LDLR (Homo sapiens); assay: Inhibition of PCSK9 (unknown origin) interaction with LDLR expressed in human HepG2 cells assessed as increase LDLR level on cell membrane at 10 uM measured after 2 hrs by in-cell Western analysis; format: cell-based
[13] = target: T2, PCSK9/LDLR (Homo sapiens); assay: Inhibition of recombinant His-tagged PCSK9 (unknown origin) binding to recombinant […] AB domain (unknown origin) at 10 uM measured after 2 hrs by ELISA; format: protein assay; method in brief: as §2
[14] = target: T2, PCSK9/LDLR (Homo sapiens); assay: Inhibition of PCSK9 (unknown origin) interaction with LDLR expressed in human HepG2 cells assessed as increase in LDL uptake level at 10 uM measured after 2 hrs by LDL-Dylight 550 dye based fluorescence assay; format: cell-based
[15] = target: T2, PCSK9/LDLR (Homo sapiens); assay: Inhibition of recombinant His-tagged PCSK9 (unknown origin) binding to recombinant […] AB domain (unknown origin) at 100 uM measured after 2 hrs by ELISA relative to control; format: protein assay; method in brief: as §2

pEC50 [1]: 5.22
Compound: Cn1cncc1-c1ncc(-c2ncc(-c3ncc(-c4ccccc4)n3C)n2C)n1C

Activity [2]: < 93.9% | pIC50 [3]: 5.80 | Activity [4]: < 104%
Compound: H-LILPKHSDAD-OH

Activity [5]: 63.6% | Activity [6]: < 77.7% | Activity [7]: < 102% | inhibition [8]: Dose-dependent effect | Activity [9]: 101% | Activity [2]: < 101% | pIC50 [3]: 5.86 | inhibition [11]: Dose-dependent effect | Activity [4]: < 104%
Compound: CNCCCCCn1cncc1-c1ncc(-c2ncc(-c3ccc(OC)cc3)n2C)n1Cc1ccccc1
Activity [10]: Non-Toxic

pIC50 [3]: 5.51 | inhibition [11]: Dose-dependent effect
Compound: CNCCCCCn1cncc1-c1ncc(-c2ncc(-c3ccc(OC)cc3)n2C)n1CCc1ccccc1

inhibition [12]: inactive | inhibition [13]: inactive | inhibition [14]: inactive | inhibition [15]: 18.2%
Compound: COc1ccc(-c2cnc(-c3cncn3Cc3ccccc3)n2C)cc1

pIC50 [3]: 4.40 to 4.70
Compound: CC(C)C[C@H](C(=O)N1CCN([C@@H](CC(N)=O)C(=O)N[C@@H](CCCNC(=N)N)C(=O)N[C@H]2CCOC2=O)CC1)N1C(=O)N[C@@H](CC(=O)O)C1=O
